A short description of data set [1]: Phototoxicity against mouse S37 cells assessed as cell growth inhibition preincubated for 6 hrs with subsequent 10 J/cm2 irradiation followed by incubation in absence of compound for 24 hrs by MTT assay. In kind it is functional. To be noted: S37, light or radiation study. In short, it runs like this: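 S37 cells treated with 0.05–28 μM compound added 24 h after plating. After 0.25–6 h incubation, cells were irradiated with a halogen lamp through a KS-19 filter (720 nm) at 21.0 ± 1.0 mW/cm2, 10 J/cm2, with or without removing the compound. MTT read 24 h later; 50% growth inhibition taken as the value, mean of three tests.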
(Tetrazolium assays rely on reduction of a dye to a coloured formazan, in cell work by metabolically active cells.)

Data set [2] is described as follows: Pro-oxidant activity in 1% cremophor EL or rose Bengal assessed as singlet oxygen radical generation by measuring photo-induced fading of 4-nitroso-N,N-dimethylaniline at 6.1 uM in presence of laser radiation and histidine measured every 5 to 10 mins in presence of singlet oxygen quencher NaN3 by absorption spectroscopy. In kind it is functional.
Data set [3] can be described thus: Phototoxicity against mouse S37 cells implanted in F1 mouse assessed as tumor growth inhibition at 5 mg/kg, iv preincubated for 15 mins with subsequent 150 J/cm2 irradiation measured on day 18 post irradiation relative to control. Particulars: S37, light or radiation study, read-out: TGI. In kind it is functional. In short, it runs like this:
(§1)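 S37 sarcoma mice treated on day 7 of tumor growth with compound iv; tumors 140–160 mm3 beforehand, droperidol 0.25 mg ip as anesthetic. LED irradiation at 800 ± 21 nm, 100 mW/cm2, 150 J/cm2, given 15 or 30 min after dosing. Controls got iv 0.9% NaCl. Volume = d1×d2×d3×0.52; TGI = […]×100%.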

The nature of data set [4]: Phototoxicity against mouse S37 cells implanted in F1 mouse assessed as tumor growth inhibition at 5 mg/kg, iv preincubated for 15 mins with subsequent 150 J/cm2 irradiation measured on day 8 post irradiation relative to control. In kind it is functional. To be noted: S37, light or radiation study, read-out: TGI. The method in brief: as §1
Data set [5] is described as follows: Phototoxicity against rat Sarcoma M1 cells implanted in rat assessed as volume of PCNA-positive cells in tumor parenchyma at 2.5 mg/kg, ip administered as single dose on day 11 after inoculation followed by 300 J/cm2 irradiation after 2.5 to 3 hrs measured on day 3 post photodynamic therapy (reference value: 81 +/- 3%). In kind it is functional. In short, it runs like this:
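Female rats bearing subcutaneous M1 sarcoma in the left thigh were randomised on day 10. They received 2.5 mg/kg ip on day 11. Laser irradiation (810 nm, 0.51 W/cm2, 300 J/cm2, 1.5 cm field, 10 min) followed 2.5−3 h later. PCNA-positive parenchyma was scored by immunohistochemistry (mouse anti-PCNA PC10, 1:200, biotin−extravidin−peroxidase) on post-PDT days 1, 3 and 12, with five animals per time point.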

A short description of data set [6]: Phototoxicity against rat Sarcoma M1 cells implanted in rat assessed as tumor volume at 2.5 mg/kg, ip administered as single dose on day 11 after inoculation followed by 300 J/cm2 irradiation after 2.5 to 3 hrs measured on day 3 post photodynamic therapy (reference value: 1.6 +/- 0.3 mm3). In kind it is functional. The method in brief:
(§2)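 Rats with M1 sarcoma implanted subcutaneously in the left thigh were randomized on day 10, 25 per group. Single ip dose of 2.5 mg/kg on day 11; laser irradiation 2.5–3 h later at 810 nm, 0.51 W/cm2, 300 J/cm2, 10 min over a 1.5 cm field. Five rats sampled per time point for H&E histology, PCNA immunohistochemistry (1:200) and tumor volume. Untreated controls; Student's test, p < 0.05.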

Data set [7] in a line: Phototoxicity against rat Sarcoma M1 cells implanted in rat assessed as volume of tumor parenchyma at 2.5 mg/kg, ip administered as single dose on day 11 after inoculation followed by 300 J/cm2 irradiation after 2.5 to 3 hrs measured on day 12 post photodynamic therapy by hematoxylin and eosin staining based assay (reference value: 56 +/- 3%). In kind it is functional. The method in brief: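 Rat M1 sarcoma was implanted subcutaneously in the left thigh, with randomisation on day 10. A single 2.5 mg/kg ip dose was given on day 11, then 810 nm laser (0.51 W/cm2, 300 J/cm2, 10 min) after 2.5−3 h. Tumours were sectioned on days 1, 3 and 12 after PDT (controls days 12, 14, 23), five animals per point. Parenchyma and necrotic zone volumes were estimated on hematoxylin and eosin staining.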

Data set [8] in a line: Pro-oxidant activity in 1% cremophor EL or rose Bengal assessed as singlet oxygen radical generation by measuring photo-induced fading of 4-nitroso-N,N-dimethylaniline at 3.4 uM in presence of laser radiation and histidine measured every 5 to 10 mins in presence of singlet oxygen quencher NaN3 by absorption spectroscopy. In kind it is functional.
Data set [9] deals with Sarcoma M1. Description: Phototoxicity against rat Sarcoma M1 cells implanted in rat assessed as damage to tumor nodes at 2.5 mg/kg, ip administered as single dose on day 11 post inoculation followed by 300 J/cm2 irradiation after 2.5 to 3 hrs measured on day 2 post photodynamic therapy by hematoxylin and eosin staining based assay. In kind it is functional, organism-based.

Data set [10] in a line: Phototoxicity against rat Sarcoma M1 cells implanted in rat assessed as tumor volume at 2.5 mg/kg, ip administered as single dose on day 11 after inoculation followed by 300 J/cm2 irradiation after 2.5 to 3 hrs measured on day 12 post photodynamic therapy (reference value: 12 +/- 3 mm3). In kind it is functional. The method in brief:
as §2

Data set [11] concerns Sarcoma M1. The data set can be described thus: Phototoxicity against rat Sarcoma M1 cells implanted in rat assessed as tumor vasculature disruption at 2.5 mg/kg, ip administered as single dose on day 11 post inoculation followed by 300 J/cm2 irradiation after 2.5 to 3 hrs measured on day 2 post photodynamic therapy by CD31 dependent immunoimgaing. In kind it is functional, organism-based.

Data set [12] can be described thus: Phototoxicity against mouse S37 cells implanted in F1 mouse assessed as tumor growth inhibition at 5 mg/kg, iv preincubated for 30 mins with subsequent 150 J/cm2 irradiation measured on day 18 post irradiation relative to control. In kind it is functional. Particulars: S37, light or radiation study, read-out: TGI. In short, it runs like this:
as §1

The nature of data set [13]: Drug uptake in tumor of F1 mouse implanted with mouse S37 cells assessed as normalized fluorescence units at 2.5 mg/kg, iv measured after 30 mins in presence of He-Ne laser radiation by local fluorescence spectroscopic analysis. In kind it is ADME, organism-based, Neoplasm. To be noted: in vivo, 0.5 h. In short, it runs like this:
(§3)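 S37 sarcoma-bearing immunocompetent F1 mice (18−22 g) given PS 2.5 mg/kg iv. Animals sacrificed at 0.25, 0.5, 2, 4 and 24 h, with three animals per time point. Skin, tumor and organ samples were read ex vivo by contact local fluorescence spectroscopy under He−Ne 632.8 nm excitation. Integrated 640−900 nm emission was normalized to the backscattered laser signal to give FN.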

Data set [14] deals with Sarcoma M1. The data set can be described thus: Phototoxicity against rat Sarcoma M1 cells implanted in rat assessed as deposition of fragments of proliferated tumor parenchyma at 2.5 mg/kg, ip administered as single dose on day 11 post inoculation followed by 300 J/cm2 irradiation after 2.5 to 3 hrs measured on day 2 post photodynamic therapy. In kind it is functional, organism-based.

Data set [15] in a line: Phototoxicity against rat Sarcoma M1 cells implanted in rat assessed as mitotic index at 2.5 mg/kg, ip administered as single dose on day 11 after inoculation followed by 300 J/cm2 irradiation after 2.5 to 3 hrs measured on day 3 post photodynamic therapy (reference value: 1.84 +/- 0.04%). In kind it is functional. In short, it runs like this:
as §2

Data set [16] can be described thus: Drug uptake in skin tumor of F1 mouse implanted with mouse S37 cells assessed as normalized fluorescence at 2.5 mg/kg, iv measured after 30 mins post injection in presence of He-Ne laser radiation by local fluorescence spectroscopic analysis. In kind it is ADME, organism-based. To be noted: in vivo, 0.5 h. The method in brief:
as §3

Calls of active or inactive are those of the source. The calls are words filed in the database; no cut-off is given here.

Turning to `CCCO/N=C(\C)c1c(C)c2cc3nc(c4c5[nH]c(cc6nc(cc1[nH]2)[C@H](C)[C@H]6CC)c(C)c5C(=O)N(OCCC)C4=O)[C@@H](CCC(=O)OC)[C@@H]3C`, the cytotoxic concentration (CC50) in data set [1] came out at 110 nM. The result in data set [2] was inactive. Further, the inhibition in vivo at 5 mg/kg in data set [3] and in [4] was 100% each time.

Take `CCCO/N=C(\C)c1c(C)c2cc3nc(c4c5[nH]c(cc6nc(cc1[nH]2)[C@@H](C)[C@@H]6CC)c(C)c5C(=O)N(OCCC)C4=O)[C@H](CCC(=O)NCCSSCCNC(=O)CC[C@@H]1c2nc(cc4[nH]c(cc5nc(cc6[nH]c7c2C(=O)N(OCCC)C(=O)c7c6C)[C@H](CC)[C@H]5C)c(/C(C)=N/OCCC)c4C)[C@H]1C)[C@H]3C`: the Activity is given as 38% in [5]; 0.59 mm3 in [6]; 30% in [7]; 0.44 mm3 in data set [10]; 1.84% in data set [15]. The outcome in data set [8] was inactive. Further, the outcome in the data set with Sarcoma M1 [9], in the data set with Sarcoma M1 [11] and in the data set on Sarcoma M1 [14] was Active. In data set [12], the inhibition in vivo at 5 mg/kg was 100%. In addition, the Flu intensity in [13] was 4 RU; in [16], 2.2 RU.

The term CC50 denotes the concentration at which the toxic effect on the cells reaches its halfway point.

For the origin of these results see ChEMBL document CHEMBL4024769, “Synthesis and Investigation of Photophysical and Biological Properties of Novel S-Containing Bacteriopurpurinimides” (J Med Chem, 2017).
